The results in this text go back to ChEMBL document CHEMBL1155196, “N-hydroxybenzimidazole inhibitors of the transcription factor LcrF in Yersinia: novel antivirulence agents” (J Med Chem, 2009).

In one series the test system is J774.A1. The experiment in a line: Cytotoxicity against mouse J774A1 cells assessed as LDH release at 50 ug/mL after 18 hrs by colorimetric assay. It is filed as cell-based. The settings on record: j774.a1, 18 h. On the technique in general: Release of lactate dehydrogenase indicates damage to the cell membrane.
For the next series, the system named is Nucleic Acid. The experiment in a line: Binding affinity to supercoiled Escherichia coli pET-15b DNA after 30 mins by agarose gel electrophoresis assay. It is filed as nucleic-acid assay. The method, boiled down:
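Nonspecific DNA binding: compounds diluted to 1 mg/mL in DMSO with 0.4% ethanolamine, then added 1:10 (final 100 μg/mL) to 100 ng supercoiled pET-15b plasmid in 20 mM Hepes pH 7.6, 10 mM ammonium sulfate, 30 mM KCl, 1 mM EDTA, 0.2% polysorbate-20; 30 min room temperature; 0.8% agarose gel, ethidium bromide stain; migration shift scored; vehicle control.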

One may read the IC50 as the concentration that inhibits the measured activity by half. A low value points to greater potency.

As for `CN(C)CCN(C)c1cc2nc(-c3ccc(NC(=O)/C=C/c4ccc(F)cc4)cc3)n(O)c2cc1[N+](=O)[O-]`, the Activity entry in the series on J774.A1 is “Non-toxic”. The molecule further registered an IC50 in the series on Nucleic Acid of 3.3 µM.

On to `CN1CCN(CCOc2cc3nc(-c4ccc(NC(=O)/C=C/c5ccc(F)cc5)cc4)n(O)c3cc2[N+](=O)[O-])CC1`, for which the Activity result with J774.A1 is recorded as “Non-toxic”. This molecule registered an IC50 in the series on Nucleic Acid of 3.1 µM.
